Test results from ChEMBL document CHEMBL1156237, “Antiviral activity of benzimidazole derivatives. II. Antiviral activity of 2-phenylbenzimidazole derivatives” (Bioorg Med Chem, 2010).
Active and inactive are the calls of the source. Unless noted, the rule behind the calls is not given here.

Test system: not listed separately
Assay: Cytotoxicity against human MT4 cells after 96 hrs by MTT assay
Type: cell-based
Conditions: MT4 cells
How it was run: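 Exponentially growing MT-4 cells at 1 × 10^5 cells/mL in RPMI-1640 with 10% FCS, exposed to serial compound dilutions at 37 °C, 5% CO2. Viability by MTT after 96 h; CC50 is the concentration reducing viability of mock-infected cells by 50%.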

SMILES	CC50 at 96 h [µM]
CCN(CC)CC(=O)Nc1ccc(-c2nc3cc(C(F)(F)F)ccc3n2C)cc1	9
Cn1c(-c2ccc(NC(=O)CN3CCCC3)cc2)nc2cc(C(F)(F)F)ccc21	16
Nc1ccc(-c2nc3cc(C(F)(F)F)ccc3n2C23CC4CC(CC(C4)C2)C3)cc1	19
Cn1c(-c2ccc(NC(=O)CN3CCSCC3)cc2)nc2cc(C(F)(F)F)ccc21	10

Test system: Human alphaherpesvirus 1
Assay: Antiviral activity against HSV1 KOS infected in african green monkey Vero cells after 3 days by plaque reduction assay
Type: functional, organism-based
Conditions: Human alphaherpesvirus 1, KOS, 72 h
How it was run: (§1)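 Plaque reduction assay. Vero 76 cells at 2 × 10^5/well, grown overnight to confluence in D-MEM with 10% FBS. Infected 2 h with 50–100 PFU/well, unadsorbed virus removed. Overlay of D-MEM with 1% inactivated FBS and 0.75% methylcellulose, with or without serial compound dilutions. Incubated at 37 °C for 3 days (HSV-1 KOS, CVB-2 Ohio-1) or 5 days (RSV A2). Fixed and stained with crystal violet in 50% ethanol; plaques counted; EC50 by linear regression.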

SMILES	EC50 [µM]
CCN(CC)CC(=O)Nc1ccc(-c2nc3cc(C(F)(F)F)ccc3n2C)cc1	> 90
Cn1c(-c2ccc(NC(=O)CN3CCCC3)cc2)nc2cc(C(F)(F)F)ccc21	51
Nc1ccc(-c2nc3cc(C(F)(F)F)ccc3n2C23CC4CC(CC(C4)C2)C3)cc1	> 60
Cn1c(-c2ccc(NC(=O)CN3CCSCC3)cc2)nc2cc(C(F)(F)F)ccc21	> 100

Test system: Vaccinia virus
Assay: Antiviral activity against Vaccinia virus Elstree-Lister infected in african green monkey Vero cells after 3 days by plaque reduction assay
Type: functional, organism-based
Conditions: Orthopoxvirus vaccinia

SMILES	Activity
CCN(CC)CC(=O)Nc1ccc(-c2nc3cc(C(F)(F)F)ccc3n2C)cc1	inactive
Cn1c(-c2ccc(NC(=O)CN3CCCC3)cc2)nc2cc(C(F)(F)F)ccc21	inactive
Nc1ccc(-c2nc3cc(C(F)(F)F)ccc3n2C23CC4CC(CC(C4)C2)C3)cc1	inactive
Cn1c(-c2ccc(NC(=O)CN3CCSCC3)cc2)nc2cc(C(F)(F)F)ccc21	inactive

Test system: Mammalian orthoreovirus 1
Assay: Antiviral activity against Reovirus 1 3651 infected in BHK21 cells assessed as protection from virus-induced cytopathogenicity after 3 to 4 days by MTT method
Type: functional, organism-based
Conditions: BHK-21

SMILES	Activity
CCN(CC)CC(=O)Nc1ccc(-c2nc3cc(C(F)(F)F)ccc3n2C)cc1	inactive
Cn1c(-c2ccc(NC(=O)CN3CCCC3)cc2)nc2cc(C(F)(F)F)ccc21	inactive
Nc1ccc(-c2nc3cc(C(F)(F)F)ccc3n2C23CC4CC(CC(C4)C2)C3)cc1	inactive
Cn1c(-c2ccc(NC(=O)CN3CCSCC3)cc2)nc2cc(C(F)(F)F)ccc21	inactive

Test system: Respiratory syncytial virus
Assay: Antiviral activity against RSV A2 infected in african green monkey Vero cells after 5 days by plaque reduction assay
Type: functional, organism-based
Conditions: not given
How it was run: as §1

SMILES	Activity
CCN(CC)CC(=O)Nc1ccc(-c2nc3cc(C(F)(F)F)ccc3n2C)cc1	inactive
Cn1c(-c2ccc(NC(=O)CN3CCCC3)cc2)nc2cc(C(F)(F)F)ccc21	inactive
Nc1ccc(-c2nc3cc(C(F)(F)F)ccc3n2C23CC4CC(CC(C4)C2)C3)cc1	inactive
Cn1c(-c2ccc(NC(=O)CN3CCSCC3)cc2)nc2cc(C(F)(F)F)ccc21	inactive

Test system: Yellow fever virus
Assay: Antiviral activity against Yellow fever virus 17D infected in BHK cells assessed as protection from virus-induced cytopathogenicity after 3 to 4 days by MTT method
Type: functional, organism-based
Conditions: not given

SMILES	EC50 [µM]
CCN(CC)CC(=O)Nc1ccc(-c2nc3cc(C(F)(F)F)ccc3n2C)cc1	7
Cn1c(-c2ccc(NC(=O)CN3CCCC3)cc2)nc2cc(C(F)(F)F)ccc21	> 27
Nc1ccc(-c2nc3cc(C(F)(F)F)ccc3n2C23CC4CC(CC(C4)C2)C3)cc1	> 16
Cn1c(-c2ccc(NC(=O)CN3CCSCC3)cc2)nc2cc(C(F)(F)F)ccc21	46

Test system: Vesicular stomatitis virus
Assay: Antiviral activity against VSV Indiana lab infected in african green monkey Vero cells after 2 days by plaque reduction assay
Type: functional, organism-based
Conditions: not given

SMILES	Activity
CCN(CC)CC(=O)Nc1ccc(-c2nc3cc(C(F)(F)F)ccc3n2C)cc1	inactive
Cn1c(-c2ccc(NC(=O)CN3CCCC3)cc2)nc2cc(C(F)(F)F)ccc21	inactive
Nc1ccc(-c2nc3cc(C(F)(F)F)ccc3n2C23CC4CC(CC(C4)C2)C3)cc1	inactive
Cn1c(-c2ccc(NC(=O)CN3CCSCC3)cc2)nc2cc(C(F)(F)F)ccc21	inactive

Test system: Poliovirus 1
Assay: Antiviral activity against Polio virus type1 Sabin strain Chat infected in african green monkey Vero cells after 2 days by plaque reduction assay
Type: functional, organism-based, Human poliovirus 1 strain Sabin
Conditions: Enterovirus C, 48 h

SMILES	EC50 [µM]
CCN(CC)CC(=O)Nc1ccc(-c2nc3cc(C(F)(F)F)ccc3n2C)cc1	35
Cn1c(-c2ccc(NC(=O)CN3CCCC3)cc2)nc2cc(C(F)(F)F)ccc21	50
Nc1ccc(-c2nc3cc(C(F)(F)F)ccc3n2C23CC4CC(CC(C4)C2)C3)cc1	> 60
Cn1c(-c2ccc(NC(=O)CN3CCSCC3)cc2)nc2cc(C(F)(F)F)ccc21	> 100

Test system: not listed separately
Assay: Cytotoxicity against african green monkey Vero cells
Type: cell-based
Conditions: chlorocebus sabaeus
How it was run: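 Vero 76 monolayers exposed to serial compound dilutions, run in parallel on the same 24-well plates as the plaque-reduction assays. CC50 is the concentration reducing viability of mock-infected cells by 50%.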

SMILES	CC50 [µM]
CCN(CC)CC(=O)Nc1ccc(-c2nc3cc(C(F)(F)F)ccc3n2C)cc1	90
Cn1c(-c2ccc(NC(=O)CN3CCCC3)cc2)nc2cc(C(F)(F)F)ccc21	> 100
Nc1ccc(-c2nc3cc(C(F)(F)F)ccc3n2C23CC4CC(CC(C4)C2)C3)cc1	60
Cn1c(-c2ccc(NC(=O)CN3CCSCC3)cc2)nc2cc(C(F)(F)F)ccc21	> 100

Test system: Bovine viral diarrhea virus 1
Assay: Antiviral activity against Bovine viral diarrhea virus NADL infected in MDBK cells assessed as protection from virus-induced cytopathogenicity after 3 to 4 days by MTT method
Type: functional, organism-based, Bovine viral diarrhea virus 1-NADL
Conditions: Bovine viral diarrhea virus isolates and strains, MDBK
How it was run: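 Cytopathogenicity protection assay. MDBK cells at 3 × 10^4/well, grown overnight to confluence. Infected with BVDV NADL at m.o.i. 0.01 in MEM-E with 0.5% inactivated FBS, 1 mM Na pyruvate and 1% kanamycin. Serial compound dilutions added after 1 h. After 3–4 days at 37 °C, viability read by MTT; EC50 is the concentration giving 50% protection.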

SMILES	EC50 [µM]
CCN(CC)CC(=O)Nc1ccc(-c2nc3cc(C(F)(F)F)ccc3n2C)cc1	10
Cn1c(-c2ccc(NC(=O)CN3CCCC3)cc2)nc2cc(C(F)(F)F)ccc21	7
Nc1ccc(-c2nc3cc(C(F)(F)F)ccc3n2C23CC4CC(CC(C4)C2)C3)cc1	7
Cn1c(-c2ccc(NC(=O)CN3CCSCC3)cc2)nc2cc(C(F)(F)F)ccc21	8

Test system: Human immunodeficiency virus 1
Assay: Antiviral activity against HIV1 3B infected in human MT4 cells assessed as protection from virus-induced cytopathogenicity after 4 days by MTT method
Type: functional, organism-based
Conditions: not given
How it was run: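 MT-4 cells, 1 × 10^4/well in RPMI with or without serial compound dilutions, infected with HIV-1 IIIB, 100 CCID50 (m.o.i. 0.01). Protection from virus-induced cytopathogenicity read by MTT.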

SMILES	Activity
CCN(CC)CC(=O)Nc1ccc(-c2nc3cc(C(F)(F)F)ccc3n2C)cc1	inactive
Cn1c(-c2ccc(NC(=O)CN3CCCC3)cc2)nc2cc(C(F)(F)F)ccc21	inactive
Nc1ccc(-c2nc3cc(C(F)(F)F)ccc3n2C23CC4CC(CC(C4)C2)C3)cc1	inactive
Cn1c(-c2ccc(NC(=O)CN3CCSCC3)cc2)nc2cc(C(F)(F)F)ccc21	inactive

Test system: not listed separately
Assay: Cytotoxicity against BHK cells after 48 to 96 hrs by MTT assay
Type: cell-based, Mesocricetus auratus
Conditions: hamster
How it was run: (§2)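 Cell seeding: MDBK at 6 × 10^5 cells/mL in MEM-E with 10% horse serum and 1 mM Na pyruvate; BHK at 1 × 10^6 cells/mL in MEM-E with 10% FBS. Serial compound dilutions, 37 °C, 5% CO2. Viability of mock-infected cells by MTT after 48–96 h; CC50 is the concentration reducing viability by 50%.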

SMILES	CC50 [µM]
CCN(CC)CC(=O)Nc1ccc(-c2nc3cc(C(F)(F)F)ccc3n2C)cc1	16
Cn1c(-c2ccc(NC(=O)CN3CCCC3)cc2)nc2cc(C(F)(F)F)ccc21	27
Nc1ccc(-c2nc3cc(C(F)(F)F)ccc3n2C23CC4CC(CC(C4)C2)C3)cc1	16
Cn1c(-c2ccc(NC(=O)CN3CCSCC3)cc2)nc2cc(C(F)(F)F)ccc21	> 100

Test system: not listed separately
Assay: Cytotoxicity against MDBK cells after 48 to 96 hrs by MTT assay
Type: cell-based, Bos taurus
Conditions: cattle, MDBK cells
How it was run: as §2

SMILES	CC50 [µM]
CCN(CC)CC(=O)Nc1ccc(-c2nc3cc(C(F)(F)F)ccc3n2C)cc1	57
Cn1c(-c2ccc(NC(=O)CN3CCCC3)cc2)nc2cc(C(F)(F)F)ccc21	65
Nc1ccc(-c2nc3cc(C(F)(F)F)ccc3n2C23CC4CC(CC(C4)C2)C3)cc1	19
Cn1c(-c2ccc(NC(=O)CN3CCSCC3)cc2)nc2cc(C(F)(F)F)ccc21	> 100

Test system: Coxsackievirus B2
Assay: Antiviral activity against Human coxsackievirus B2 Ohio-1 infected in african green monkey Vero cells after 3 days by plaque reduction assay
Type: functional, organism-based, Coxsackievirus B2 (strain Ohio-1)
Conditions: Enterovirus B, Vero, 72 h
How it was run: as §1

SMILES	EC50 [µM]
CCN(CC)CC(=O)Nc1ccc(-c2nc3cc(C(F)(F)F)ccc3n2C)cc1	21
Cn1c(-c2ccc(NC(=O)CN3CCCC3)cc2)nc2cc(C(F)(F)F)ccc21	13
Nc1ccc(-c2nc3cc(C(F)(F)F)ccc3n2C23CC4CC(CC(C4)C2)C3)cc1	11
Cn1c(-c2ccc(NC(=O)CN3CCSCC3)cc2)nc2cc(C(F)(F)F)ccc21	22
